According to ChEMBL document CHEMBL1255465, “Persistence of uropathogenic Escherichia coli in the face of multiple antibiotics” (Antimicrob Agents Chemother, 2010):
Activity calls are given as the source filed them. The rule behind the calls is not given here.

Key:
[1] = test system: 5637; assay: Cytotoxicity against human 5637 cells assessed as mild induction of cell death by trypan blue exclusion assay; format: cell-based
Method in brief: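 Integrity of 5637 cells after drug treatment assessed by 0.4% trypan blue exclusion, following a standard protocol.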

[2] = test system: 5637; assay: Cytotoxicity against human 5637 cells assessed as mild induction of cell death by LDH release assay; format: cell-based
[3] = test system: Escherichia coli; assay: Antibacterial activity against uropathogenic Escherichia coli UTI89 infected in CBA/J mouse assessed as decrease in bacterial invasion into layers of urothelium at 1 mg/kg, po administered on day 3 postinfection daily for 3 days measured on day 9 post-inoculation; format: functional, organism-based; design: dose 1 mg/kg
[4] = Drug level in Escherichia coli UTI89-infected CBA/J mouse urine at 1 mg/kg, po after 2 hrs; format: ADME, organism-based; design: dose 1 mg/kg, route oral; conditions: in vivo
Method in brief: (§1)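 Urine collected by gentle bladder pressure 2 h after oral dosing of UTI89-infected CBA/J mice. 10 μl spotted on 7-mm filter discs, placed on fresh UTI89 lawns on LB agar. Clearance diameter measured after 24 h at 37°C. Urine drug level calculated from standard curves of discs holding known antibiotic concentrations.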

[5] = test system: Escherichia coli; assay: Antibacterial activity against uropathogenic Escherichia coli UTI89 assessed as inhibition of biofilm formation after 24 hrs by microtiterplate-based assay; format: functional, organism-based
Method in brief: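 Biofilms of UTI89 formed for 48 h at 37°C without shaking in M9 (1:100 inoculum, triplicate wells). Fresh M9 ± drug (higher of two tested concentrations) then added for 24 h. Biomass stained with 0.1% crystal violet, solubilized in DMSO, read at A562, and expressed relative to untreated controls. Three independent experiments.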

[6] = test system: Escherichia coli; assay: Antibacterial activity against uropathogenic Escherichia coli UTI89 infected in CBA/J mouse assessed as decrease in bacterial load in bladder at 1 mg/kg, po administered on day 3 postinfection daily for 3 days measured on day 9 post-inoculation; format: functional, organism-based; design: dose 1 mg/kg; conditions: Urinary bladder
Method in brief: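 Female CBA/J mice, 7–8 weeks old, inoculated transurethrally with ~10^7 CFU UTI89 (24-h static LB culture) in 50 μl PBS. From day 3, one oral gavage daily for 3 days, 50 μl; controls given water. On day 9, bladders homogenized in PBS with 0.025% Triton X-100 and plated on LB agar for CFU. 11 mice from two experiments; Mann-Whitney U test.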

[7] = test system: Escherichia coli; assay: Antibacterial activity against uropathogenic Escherichia coli UTI89 isolated from urine samples of infected CBA/J mouse after 24 hrs by disk diffusion assay; format: functional, organism-based; method in brief: as §1
[8] = test system: Escherichia coli; assay: Antibacterial activity against uropathogenic Escherichia coli UTI89 assessed as degradation of preexisting biofilm after 24 hrs by microscopy; format: functional, organism-based
Method in brief: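 UTI89 diluted 1:100 into M9 medium and grown statically 48 h at 37°C in microtiter wells. Nonadherent cells removed, fresh M9 ± drug added for 24 h, using the higher of two tested concentrations. Viable bacteria in biofilms visualized by Live/Dead BacLight staining and microscopy.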

[9] = test system: Escherichia coli; assay: Antibacterial activity against uropathogenic Escherichia coli UTI89 infected in CBA/J mouse assessed as decrease in bacterial invasion into layers of urothelium at 1 mg/kg, po administered on day 3 postinfection daily for 3 days measured on day 9 post-inoculation in presence of Triton X-100; format: functional, organism-based; design: dose 1 mg/kg
[10] = test system: Escherichia coli; assay: Antibacterial activity against uropathogenic Escherichia coli UTI89 infected in human 5637 cells assessed as decrease in intracellular bacterial level at 700 to 1000 ug/ml after 12 hrs by serial dilution method; format: functional, organism-based
Method in brief: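 Confluent 5637 monolayers in triplicate infected with UTI89 (24-h static LB culture, type 1 pili) at MOI ~15 and spun 600 × g for 5 min. After 2 h: gentamicin 100 μg/ml for 2 h, then 10 μg/ml for 14 h. Then 12 h with drug at two concentrations. Cells lysed in 0.4% Triton X-100 and plated on LB agar. Titers expressed relative to 800 μg/ml gentamicin. ≥3 independent assays.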

## C[C@@H]1O[C@@H]1P(=O)(O)O [FOSFOMYCIN]
[1]
  Activity: Toxic
[2]
  Activity: Toxic
[3]
  inhibition: inactive
[4]
  Drug uptake: 4 µg/mL
[5]
  Biofilm inhibition activity: Active
[6]
  inhibition: inactive
[7]
  Activity: Active
[8]
  Activity: Active
[9]
  inhibition: Active
[10]
  inhibition: Active
